Where “and” joins values, the source holds several entries; their conditions need not be identical. Equal values may be shown once. Calls of active or inactive are those of the source. The calls are words filed in the database; no cut-off is given here.
Experiments:
[1] = Binding affinity to arginine in deuterium oxide solution assessed as change in complexation induced chemical shift at 2 mM by 1H NMR analysis
[2] = Binding affinity to histidine in aqueous solution assessed as change in enthalpy at 1 mM by isothermal titration calorimetry
Procedure, shortened: (§1)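 ITC at 298 K: sample cell filled with one partner at 1 mM, titrant at 15 mM in syringe, computer-automated injections. Blank titrations into plain solvent subtracted to remove heats of dilution. Data fitted to a 1:1 (one-site) binding model to give K, ΔH and ΔS.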

[3] = target: T1, Alpha-crystallin A chain (Homo sapiens) (UniProt P02489); test: Inhibition of alphaA (66 to 80 residues) crystallin peptide aggregation assessed as decrease in peptide-receptor complex and measured after 72 hrs by ESI-MS analysis
T1 sequence (whole entry): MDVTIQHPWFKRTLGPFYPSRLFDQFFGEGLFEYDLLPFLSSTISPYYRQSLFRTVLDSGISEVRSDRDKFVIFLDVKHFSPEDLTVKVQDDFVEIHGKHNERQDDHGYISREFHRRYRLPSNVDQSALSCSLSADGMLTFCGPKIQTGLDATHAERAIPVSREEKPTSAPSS
Procedure, shortened: (§2)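 Peptide and host (10 mM aqueous stocks) were mixed in equal parts to 5 mM each. Mixtures were diluted in ESI buffer (50% methanol, 49% water, 1% acetic acid) and analysed by positive-mode ESI-MS, either within 2 h of mixing or after incubation for 72+ h at 37 °C followed by 100-fold dilution.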

[4] = target: T1, Alpha-crystallin A chain (Homo sapiens); test: Inhibition of alphaA (66 to 80 residues) crystallin peptide aggregation at peptide to ligand ratio of 0.2 to 5:1 incubated for 7 days by fluorescence aggregation assay; details: time 7.0 day
Procedure, shortened: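 5360 μM peptide in 10 mM Tris was mixed with receptor at 0.2:1 to 10:1 receptor:peptide ratios and incubated 7 days at 37 °C. Proteostat dye was added (1 μL per 10 μL sample) with positive/negative dye controls. Fluorescence was read at 25 °C. Triplicates; percent inhibition plotted vs log[concentration] to derive IC50.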

[5] = Binding affinity to arginine in aqueous solution assessed as gibbs free energy change at 1 mM by isothermal titration calorimetry; procedure, shortened: as §1
[6] = target: T1, Alpha-crystallin A chain (Homo sapiens); test: Binding affinity to alphaA (66 to 80 residues) crystallin peptide in aqueous solution assessed as change in enthalpy at 1 mM by isothermal titration calorimetry; procedure, shortened: as §1
[7] = target: T1, Alpha-crystallin A chain (Homo sapiens); test: Inhibition of alphaA (66 to 80 residues) crystallin peptide aggregation assessed decrease in large fibrillar aggregation at 1:1 peptide to ligand ratio incubated for 7 days by transmission electron microscopy; details: time 7.0 day
Procedure, shortened: (§3)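 Peptide incubated with receptor at 1:1 or 5:1 ratio for 7 days at 37 °C. A 10 μL aliquot taken on day 7 was loaded onto Formvar-carbon coated 200 mesh nickel grids and allowed to absorb for 2 h. Grids were washed three times with deionized water and blotted dry. Peptide-alone control; duplicate grids per sample; imaged by TEM.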

[8] = Binding affinity to lysine in aqueous solution assessed as association constant at 1 mM by isothermal titration calorimetry; procedure, shortened: as §1
[9] = Binding affinity to lysine in aqueous solution assessed as change in enthalpy at 1 mM by isothermal titration calorimetry; procedure, shortened: as §1
[10] = Binding affinity to arginine in aqueous solution assessed as change in entropy at 1 mM by isothermal titration calorimetry
Procedure, shortened: (§4)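 ITC at 298 K. The sample cell holds one partner at 1 mM and the syringe holds titrant at 15 mM, added by automated injections. Titrations were run in water and in 10 mM Tris buffer pH 7.4. Blank titrations into plain solvent were subtracted to correct for heats of dilution. The data were fitted to a 1:1 (one-site) binding model to give K, ΔH and ΔS.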

[11] = target: T1, Alpha-crystallin A chain (Homo sapiens); test: Inhibition of alphaA (66 to 80 residues) crystallin peptide aggregation assessed as decrease in peptide-receptor complex and measured upto 2 hrs by ESI-MS analysis; procedure, shortened: as §2
[12] = Binding affinity to arginine in aqueous solution assessed as association constant at 1 mM by isothermal titration calorimetry; procedure, shortened: as §1
[13] = Binding affinity to aspartic acid in deuterium oxide solution assessed as change in complexation induced chemical shift at 2 mM by 1H NMR analysis
[14] = target: T1, Alpha-crystallin A chain (Homo sapiens); test: Inhibition of alphaA (66 to 80 residues) crystallin peptide aggregation assessed as decrease in average diameter size distribution at 1:1 peptide to ligand ratio incubated for 7 days by dynamic light scattering (Rvb=12000+/-1500 nm); details: time 7.0 day
[15] = Binding affinity to lysine in deuterium oxide solution assessed as change in complexation induced chemical shift at 2 mM by 1H NMR analysis
[16] = Binding affinity to histidine in deuterium oxide solution assessed as change in complexation induced chemical shift at 2 mM by 1H NMR analysis
[17] = target: T1, Alpha-crystallin A chain (Homo sapiens); test: Binding affinity to alphaA (66 to 80 residues) crystallin peptide in aqueous solution assessed as association constant at 1 mM by isothermal titration calorimetry; procedure, shortened: as §1
[18] = Binding affinity to histidine in aqueous solution assessed as change in entropy at 1 mM by isothermal titration calorimetry; procedure, shortened: as §4
[19] = target: T1, Alpha-crystallin A chain (Homo sapiens); test: Binding affinity to alphaA (66 to 80 residues) crystallin peptide in aqueous solution assessed as gibbs free energy change at 1 mM by isothermal titration calorimetry; procedure, shortened: as §1
[20] = Binding affinity to histidine in aqueous solution assessed as association constant at 1 mM by isothermal titration calorimetry; procedure, shortened: as §1
[21] = Binding affinity to lysine in aqueous solution assessed as change in entropy at 1 mM by isothermal titration calorimetry; procedure, shortened: as §4
[22] = Binding affinity to histidine in aqueous solution assessed as gibbs free energy change at 1 mM by isothermal titration calorimetry; procedure, shortened: as §1
[23] = Binding affinity to arginine in aqueous solution assessed as change in enthalpy at 1 mM by isothermal titration calorimetry; procedure, shortened: as §1
[24] = Binding affinity to lysine in aqueous solution assessed as gibbs free energy change at 1 mM by isothermal titration calorimetry; procedure, shortened: as §1
[25] = target: T1, Alpha-crystallin A chain (Homo sapiens); test: Binding affinity to alphaA (66 to 80 residues) crystallin peptide in aqueous solution assessed as change in entropy at 1 mM by isothermal titration calorimetry; procedure, shortened: as §1
[26] = target: T1, Alpha-crystallin A chain (Homo sapiens); test: Inhibition of alphaA (66 to 80 residues) crystallin peptide aggregation assessed as amorphous small protein aggregates at 1:1 peptide to ligand ratio incubated for 7 days by transmission electron microscopy; details: time 7.0 day; procedure, shortened: as §3
[27] = Binding affinity to aspartic acid in aqueous solution assessed as change in enthalpy at 1 mM by isothermal titration calorimetry; procedure, shortened: as §1
[28] = Binding affinity to aspartic acid in aqueous solution assessed as gibbs free energy change at 1 mM by isothermal titration calorimetry; procedure, shortened: as §1
[29] = Binding affinity to aspartic acid in aqueous solution assessed as association constant at 1 mM by isothermal titration calorimetry; procedure, shortened: as §1
[30] = Binding affinity to aspartic acid in aqueous solution assessed as change in entropy at 1 mM by isothermal titration calorimetry; procedure, shortened: as §4

| Compound | Activity [1] | deltaH [2] [kcal/mol] | inhibition [3] | inhibition [4] | deltaG [5] | deltaH [6] [kcal/mol] | inhibition [7] | Ka [8] | inhibition [11] | Activity [13] | Activity [14] [nm] | Activity [15] | Activity [16] | Ka [17] | TdeltaS [18] [kcal/mol] | deltaG [19] | Ka [20] | deltaG [22] | TdeltaS [25] [kcal/mol] | inhibition [26] | further results |
| --- | --- | --- | --- | --- | --- | --- | --- | --- | --- | --- | --- | --- | --- | --- | --- | --- | --- | --- | --- | --- | --- |
| O=S(=O)(O)CCCc1cc(C(CCS(=O)(=O)O)c2cc(C(CCS(=O)(=O)O)c3cc(C(CCS(=O)(=O)O)c4ccc(O)cc4O)c(O)cc3O)c(O)cc2O)c(O)cc1O (centres undefined) | Active | -1.05 | inactive | Dose-Dependent Effect | -4.9 kcal/mol | -3.23 | Active | 4.45 10^3/M | inactive | inactive | 3740 | Active | inactive | 380 10^3/M | 3.75 | -7.61 kcal/mol and -7.6 kcal/mol | 3.44 10^3/M | -4.8 kcal/mol | 4.38 | Active | deltaH [9]: -6.74 kcal/mol; TdeltaS [10]: -10.2 kcal/mol; Ka [12]: 3.64 10^3/M; TdeltaS [21]: -1.76 kcal/mol; deltaH [23]: -15.2 kcal/mol; deltaG [24]: -4.98 kcal/mol and -4.97 kcal/mol |
| OCCCCc1cc(C(CCCO)c2cc(C(CCCO)c3cc(C(CCCO)c4ccc(O)c(CNCc5ccccc5)c4O)c(O)c(CNCc4ccccc4)c3O)c(O)c(CNCc3ccccc3)c2O)c(O)c(CNCc2ccccc2)c1O (centres undefined) | Active | -7.53 | Active | Dose-Dependent Effect | – | 4.89 | Active | – | Active | Active | 202 | Active | Active | 2.4 10^3/M | -1.84 | -4.59 kcal/mol | 14.9 10^3/M | -5.69 kcal/mol | 9.48 | Active | deltaH [27]: -1 kcal/mol; deltaG [28]: -3.9 kcal/mol; Ka [29]: 7.3 10^3/M; TdeltaS [30]: 2.9 kcal/mol |
| CCCc1cc(C(CC)c2cc(C(CC)c3cc(C(CC)c4ccc(O)c(CS(=O)(=O)O)c4O)c(O)c(CS(=O)(=O)O)c3O)c(O)c(CS(=O)(=O)O)c2O)c(O)c(CS(=O)(=O)O)c1O (centres undefined) | Active | -2.59 | inactive | Dose-Dependent Effect | -5.27 kcal/mol and -5.28 kcal/mol | -8.28 | Active | 5.89 10^3/M | inactive | inactive | 1920 | Active | inactive | 1360 10^3/M | 6.91 | -8.37 kcal/mol | 2.94 10^3/M | -9.5 kcal/mol and -9.51 kcal/mol | 0.092 | Active | deltaH [9]: -12.1 kcal/mol; TdeltaS [10]: -10.4 kcal/mol; Ka [12]: 7.27 10^3/M; TdeltaS [21]: -6.45 kcal/mol; deltaH [23]: -15.7 kcal/mol; deltaG [24]: -5.62 kcal/mol |

— ChEMBL document CHEMBL5223067, “Functionalized resorcinarenes effectively disrupt the aggregation of αA66-80 crystallin peptide related to cataracts” (RSC Med Chem, 2021)
